Experimental data published in ChEMBL document CHEMBL4673184, “Synthesis and biological evaluation of S-lipidated lipopeptides of a connexin 43 channel inhibitory peptide” (RSC Med Chem, 2020).
Active and inactive are the calls of the source. The calls are words filed in the database; no cut-off is given here. Where a SMILES comes first, the peptide text is derived from it. The star is where a group is joined. Ethyl(2-stearoyloxy) = CCCCCCCCCCCCCCCCCC(=O)OCC*; Ethyl(2-palmitoyloxy) = CCCCCCCCCCCCCCCC(=O)OCC*; CH2CH2OBz(4-tBu) = CC(C)(C)c1ccc(C(=O)OCC*)cc1; Ethyl(2-decanoyloxy) = CCCCCCCCCC(=O)OCC*; Ethyl(2-butanoyloxy) = CCCC(=O)OCC*; Ethyl(2-OPiv) = CC(C)(C)C(=O)OCC*

Target: Gap junction alpha-1 protein (Homo sapiens) (UniProt P17302)
Sequence (P17302 whole entry): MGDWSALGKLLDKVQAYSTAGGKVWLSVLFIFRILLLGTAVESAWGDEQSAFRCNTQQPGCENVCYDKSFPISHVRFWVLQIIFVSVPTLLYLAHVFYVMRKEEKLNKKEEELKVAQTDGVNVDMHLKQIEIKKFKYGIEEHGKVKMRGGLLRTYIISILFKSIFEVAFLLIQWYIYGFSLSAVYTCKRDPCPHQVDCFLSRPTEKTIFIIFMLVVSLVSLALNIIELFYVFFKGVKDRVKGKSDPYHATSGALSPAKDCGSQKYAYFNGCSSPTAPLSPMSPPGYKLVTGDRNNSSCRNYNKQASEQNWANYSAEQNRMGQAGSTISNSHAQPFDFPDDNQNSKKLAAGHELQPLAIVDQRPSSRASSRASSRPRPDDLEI
Assay: Inhibition of Cx43 in hypoxic-acidic ion-shifted ringers solution-induced human cerebral microvascular endothelial cell model of ischaemic injury assessed as ATP release at 10 uM measured after 2 hrs by luciferin-luciferase based luminescence assay relative to control
Design: scale not given: the % may be the effect or the level left
In short: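 hCMVEC (passages 8-17) seeded at 2 x 10^6/well on collagen-I (1 µg/cm²) and grown 48 h to a confluent monolayer. Washed in NR, then exposed 2 h in HAIR (pH 6.6, N₂-bubbled, low Ca²⁺, K-gluconate/NMDG) containing peptide at 10 µM. Supernatant diluted 1:10 in firefly luciferase mix and read at 560 nm against an ATP standard (0-50 nM). Expressed as % of HAIR-only, mean of n=3.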

Row | Compound | Activity
1 | CCCCCCCCCC(=O)OCCSC[C@H](NC(=O)[C@H](CC(C)C)NC(=O)[C@H](Cc1ccccc1)NC(=O)[C@H](CS)NC(=O)[C@H](CC(=O)O)NC(=O)[C@@H](N)C(C)C)C(=O)N[C@@H](CCCNC(=N)N)C(=O)N1CCC[C@H]1C(=O)N[C@H](C(=O)N[C@@H](CCC(=O)O)C(=O)N[C@@H](CCCCN)C(=O)N[C@H](C(=O)O)[C@@H](C)O)[C@@H](C)O (H-VDCFLC(Ethyl(2-decanoyloxy))RPTEKT-OH) | inactive
2 | CCCCCCCCCCCCCCCC(=O)OCCSC[C@H](NC(=O)[C@H](CC(C)C)NC(=O)[C@H](Cc1ccccc1)NC(=O)[C@H](CS)NC(=O)[C@H](CC(=O)O)NC(=O)[C@@H](N)C(C)C)C(=O)N[C@@H](CCCNC(=N)N)C(=O)N1CCC[C@H]1C(=O)N[C@H](C(=O)N[C@@H](CCC(=O)O)C(=O)N[C@@H](CCCCN)C(=O)N[C@H](C(=O)O)[C@@H](C)O)[C@@H](C)O (H-VDCFLC(Ethyl(2-palmitoyloxy))RPTEKT-OH) | inactive
3 | CCCCCCCCCCCCCCCCCC(=O)OCCSC[C@H](NC(=O)[C@H](CC(C)C)NC(=O)[C@H](Cc1ccccc1)NC(=O)[C@H](CS)NC(=O)[C@H](CC(=O)O)NC(=O)[C@@H](N)C(C)C)C(=O)N[C@@H](CCCNC(=N)N)C(=O)N1CCC[C@H]1C(=O)N[C@H](C(=O)N[C@@H](CCC(=O)O)C(=O)N[C@@H](CCCCN)C(=O)N[C@H](C(=O)O)[C@@H](C)O)[C@@H](C)O (H-VDCFLC(Ethyl(2-stearoyloxy))RPTEKT-OH) | inactive
4 | CC(C)C[C@H](NC(=O)[C@H](Cc1ccccc1)NC(=O)[C@H](CS)NC(=O)[C@H](CC(=O)O)NC(=O)[C@@H](N)C(C)C)C(=O)N[C@@H](CO)C(=O)N[C@@H](CCCNC(=N)N)C(=O)N1CCC[C@H]1C(=O)N[C@@H](CSCCOC(=O)c1ccc(C(C)(C)C)cc1)C(=O)N[C@@H](CCC(=O)O)C(=O)N[C@@H](CCCCN)C(=O)N[C@H](C(=O)O)[C@@H](C)O (H-VDCFLSRPC(CH2CH2OBz(4-tBu))EKT-OH) | inactive
5 | CC(C)C[C@H](NC(=O)[C@H](Cc1ccccc1)NC(=O)[C@H](CS)NC(=O)[C@H](CC(=O)O)NC(=O)[C@@H](N)C(C)C)C(=O)N[C@@H](CO)C(=O)N[C@@H](CCCNC(=N)N)C(=O)N1CCC[C@H]1C(=O)N[C@@H](CSCCOC(=O)C(C)(C)C)C(=O)N[C@@H](CCC(=O)O)C(=O)N[C@@H](CCCCN)C(=O)N[C@H](C(=O)O)[C@@H](C)O (H-VDCFLSRPC(Ethyl(2-OPiv))EKT-OH) | inactive
6 | CCCC(=O)OCCSC[C@H](NC(=O)[C@@H]1CCCN1C(=O)[C@H](CCCNC(=N)N)NC(=O)[C@H](CO)NC(=O)[C@H](CC(C)C)NC(=O)[C@H](Cc1ccccc1)NC(=O)[C@H](CS)NC(=O)[C@H](CC(=O)O)NC(=O)[C@@H](N)C(C)C)C(=O)N[C@@H](CCC(=O)O)C(=O)N[C@@H](CCCCN)C(=O)N[C@H](C(=O)O)[C@@H](C)O (H-VDCFLSRPC(Ethyl(2-butanoyloxy))EKT-OH) | inactive
7 | CCCCCCCCCC(=O)OCCSC[C@H](NC(=O)[C@@H]1CCCN1C(=O)[C@H](CCCNC(=N)N)NC(=O)[C@H](CO)NC(=O)[C@H](CC(C)C)NC(=O)[C@H](Cc1ccccc1)NC(=O)[C@H](CS)NC(=O)[C@H](CC(=O)O)NC(=O)[C@@H](N)C(C)C)C(=O)N[C@@H](CCC(=O)O)C(=O)N[C@@H](CCCCN)C(=O)N[C@H](C(=O)O)[C@@H](C)O (H-VDCFLSRPC(Ethyl(2-decanoyloxy))EKT-OH) | inactive
8 | CCCCCCCCCCCCCCCC(=O)OCCSC[C@H](NC(=O)[C@@H]1CCCN1C(=O)[C@H](CCCNC(=N)N)NC(=O)[C@H](CO)NC(=O)[C@H](CC(C)C)NC(=O)[C@H](Cc1ccccc1)NC(=O)[C@H](CS)NC(=O)[C@H](CC(=O)O)NC(=O)[C@@H](N)C(C)C)C(=O)N[C@@H](CCC(=O)O)C(=O)N[C@@H](CCCCN)C(=O)N[C@H](C(=O)O)[C@@H](C)O (H-VDCFLSRPC(Ethyl(2-palmitoyloxy))EKT-OH) | 102%
9 | CCCCCCCCCCCCCCCCCC(=O)OCCSC[C@H](NC(=O)[C@@H]1CCCN1C(=O)[C@H](CCCNC(=N)N)NC(=O)[C@H](CO)NC(=O)[C@H](CC(C)C)NC(=O)[C@H](Cc1ccccc1)NC(=O)[C@H](CS)NC(=O)[C@H](CC(=O)O)NC(=O)[C@@H](N)C(C)C)C(=O)N[C@@H](CCC(=O)O)C(=O)N[C@@H](CCCCN)C(=O)N[C@H](C(=O)O)[C@@H](C)O (H-VDCFLSRPC(Ethyl(2-stearoyloxy))EKT-OH) | 102%
10 | CC(C)C[C@H](NC(=O)[C@H](Cc1ccccc1)NC(=O)[C@H](CS)NC(=O)[C@H](CC(=O)O)NC(=O)[C@@H](N)C(C)C)C(=O)N[C@@H](CO)C(=O)N[C@@H](CCCNC(=N)N)C(=O)N1CCC[C@H]1C(=O)N[C@H](C(=O)N[C@@H](CSCCOC(=O)c1ccc(C(C)(C)C)cc1)C(=O)N[C@@H](CCCCN)C(=O)N[C@H](C(=O)O)[C@@H](C)O)[C@@H](C)O (H-VDCFLSRPTC(CH2CH2OBz(4-tBu))KT-OH) | inactive
11 | CC(C)C[C@H](NC(=O)[C@H](Cc1ccccc1)NC(=O)[C@H](CS)NC(=O)[C@H](CC(=O)O)NC(=O)[C@@H](N)C(C)C)C(=O)N[C@@H](CO)C(=O)N[C@@H](CCCNC(=N)N)C(=O)N1CCC[C@H]1C(=O)N[C@H](C(=O)N[C@@H](CSCCOC(=O)C(C)(C)C)C(=O)N[C@@H](CCCCN)C(=O)N[C@H](C(=O)O)[C@@H](C)O)[C@@H](C)O (H-VDCFLSRPTC(Ethyl(2-OPiv))KT-OH) | inactive
12 | CCCC(=O)OCCSC[C@H](NC(=O)[C@@H](NC(=O)[C@@H]1CCCN1C(=O)[C@H](CCCNC(=N)N)NC(=O)[C@H](CO)NC(=O)[C@H](CC(C)C)NC(=O)[C@H](Cc1ccccc1)NC(=O)[C@H](CS)NC(=O)[C@H](CC(=O)O)NC(=O)[C@@H](N)C(C)C)[C@@H](C)O)C(=O)N[C@@H](CCCCN)C(=O)N[C@H](C(=O)O)[C@@H](C)O (H-VDCFLSRPTC(Ethyl(2-butanoyloxy))KT-OH) | 32%
13 | CCCCCCCCCC(=O)OCCSC[C@H](NC(=O)[C@@H](NC(=O)[C@@H]1CCCN1C(=O)[C@H](CCCNC(=N)N)NC(=O)[C@H](CO)NC(=O)[C@H](CC(C)C)NC(=O)[C@H](Cc1ccccc1)NC(=O)[C@H](CS)NC(=O)[C@H](CC(=O)O)NC(=O)[C@@H](N)C(C)C)[C@@H](C)O)C(=O)N[C@@H](CCCCN)C(=O)N[C@H](C(=O)O)[C@@H](C)O (H-VDCFLSRPTC(Ethyl(2-decanoyloxy))KT-OH) | 96%
14 | CCCCCCCCCCCCCCCC(=O)OCCSC[C@H](NC(=O)[C@@H](NC(=O)[C@@H]1CCCN1C(=O)[C@H](CCCNC(=N)N)NC(=O)[C@H](CO)NC(=O)[C@H](CC(C)C)NC(=O)[C@H](Cc1ccccc1)NC(=O)[C@H](CS)NC(=O)[C@H](CC(=O)O)NC(=O)[C@@H](N)C(C)C)[C@@H](C)O)C(=O)N[C@@H](CCCCN)C(=O)N[C@H](C(=O)O)[C@@H](C)O (H-VDCFLSRPTC(Ethyl(2-palmitoyloxy))KT-OH) | 114%
15 | CCCCCCCCCCCCCCCCCC(=O)OCCSC[C@H](NC(=O)[C@@H](NC(=O)[C@@H]1CCCN1C(=O)[C@H](CCCNC(=N)N)NC(=O)[C@H](CO)NC(=O)[C@H](CC(C)C)NC(=O)[C@H](Cc1ccccc1)NC(=O)[C@H](CS)NC(=O)[C@H](CC(=O)O)NC(=O)[C@@H](N)C(C)C)[C@@H](C)O)C(=O)N[C@@H](CCCCN)C(=O)N[C@H](C(=O)O)[C@@H](C)O (H-VDCFLSRPTC(Ethyl(2-stearoyloxy))KT-OH) | 83.7%
